Experimental data taken from ChEMBL document CHEMBL2331221, “Potent elastase inhibitors from cyanobacteria: structural basis and mechanisms mediating cytoprotective and anti-inflammatory effects in bronchial epithelial cells” (J Med Chem, 2013).
Calls of active or inactive are those of the source. No cut-off for these calls is given here.

Tests used:
[1] = molecular target: Kallikrein-13 (Homo sapiens) (UniProt Q9UKR3); assay: Inhibition of Kallikrein-13 (unknown origin) using VPR-AMC substrate assessed as residual activity at 10 uM incubated for 15 mins prior to substrate addition measured for 2 hrs
Procedure, shortened: (§1)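 Protease panel screen: enzyme and test inhibitor preincubated 15 min in the enzyme's reaction buffer, then substrate added. Reaction followed for 2 h, and activity was taken from the initial linear portion of the progress-curve slope. Enzyme, substrate, buffer and detection conditions for each target are given only in the paper's supporting table.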

[2] = molecular target: Kallikrein-1 (Homo sapiens) (UniProt P06870); assay: Inhibition of Kallikrein-1 (unknown origin) using Z-GPR-AMC substrate assessed as residual activity at 10 uM incubated for 15 mins prior to substrate addition measured for 2 hrs; procedure, shortened: as §1
Chain of Kallikrein-1 (Homo sapiens) (P06870 25-262 limits assumed): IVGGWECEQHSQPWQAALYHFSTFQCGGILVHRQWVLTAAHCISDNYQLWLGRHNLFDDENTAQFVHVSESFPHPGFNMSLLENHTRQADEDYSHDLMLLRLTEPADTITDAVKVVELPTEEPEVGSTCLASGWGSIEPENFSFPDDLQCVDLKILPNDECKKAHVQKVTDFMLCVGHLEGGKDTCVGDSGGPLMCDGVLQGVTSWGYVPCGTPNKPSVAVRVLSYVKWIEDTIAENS

[3] = molecular target: Granzyme B (Homo sapiens) (UniProt P10144); assay: Inhibition of Granzyme B (unknown origin) using Ac-IEPD-AMC substrate assessed as residual activity at 10 uM incubated for 15 mins prior to substrate addition measured for 2 hrs; procedure, shortened: as §1
Chymase (Homo sapiens) = Chymase (Homo sapiens) (UniProt P23946); assay: Inhibition of Chymase (unknown origin) using Suc-AAPF-AMC substrate assessed as residual activity at 10 uM incubated for 15 mins prior to substrate addition measured for 2 hrs; procedure, shortened: as §1
Chain of Chymase (Homo sapiens) (P23946 whole entry): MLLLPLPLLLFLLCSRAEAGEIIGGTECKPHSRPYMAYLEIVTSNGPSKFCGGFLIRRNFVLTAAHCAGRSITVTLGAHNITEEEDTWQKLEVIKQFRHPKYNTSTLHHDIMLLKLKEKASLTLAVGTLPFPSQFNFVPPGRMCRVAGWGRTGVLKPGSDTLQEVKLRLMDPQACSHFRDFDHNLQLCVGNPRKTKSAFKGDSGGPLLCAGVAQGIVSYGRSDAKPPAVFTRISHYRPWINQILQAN

[4] = molecular target: Cathepsin G (Homo sapiens) (UniProt P08311); assay: Inhibition of Cathepsin G (unknown origin) using Suc-AAPF-AMC substrate assessed as residual activity at 10 uM incubated for 15 mins prior to substrate addition measured for 2 hrs; procedure, shortened: as §1
Chain of Cathepsin G (Homo sapiens) (P08311 whole entry): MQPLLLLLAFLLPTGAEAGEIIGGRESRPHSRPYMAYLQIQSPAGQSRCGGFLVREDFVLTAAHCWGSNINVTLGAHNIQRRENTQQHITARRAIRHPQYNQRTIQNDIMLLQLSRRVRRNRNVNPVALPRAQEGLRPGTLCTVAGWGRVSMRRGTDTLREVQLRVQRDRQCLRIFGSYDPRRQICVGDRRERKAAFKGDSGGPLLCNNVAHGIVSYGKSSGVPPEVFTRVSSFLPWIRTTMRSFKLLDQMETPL

[5] = molecular target: Dipeptidyl peptidase 4 (Homo sapiens) (UniProt P27487); assay: Inhibition of DPP4 (unknown origin) using H-GP-AMC substrate assessed as residual activity at 10 uM incubated for 15 mins prior to substrate addition measured for 2 hrs; procedure, shortened: as §1
Chain of Dipeptidyl peptidase 4 (Homo sapiens) (P27487 whole entry, looked up): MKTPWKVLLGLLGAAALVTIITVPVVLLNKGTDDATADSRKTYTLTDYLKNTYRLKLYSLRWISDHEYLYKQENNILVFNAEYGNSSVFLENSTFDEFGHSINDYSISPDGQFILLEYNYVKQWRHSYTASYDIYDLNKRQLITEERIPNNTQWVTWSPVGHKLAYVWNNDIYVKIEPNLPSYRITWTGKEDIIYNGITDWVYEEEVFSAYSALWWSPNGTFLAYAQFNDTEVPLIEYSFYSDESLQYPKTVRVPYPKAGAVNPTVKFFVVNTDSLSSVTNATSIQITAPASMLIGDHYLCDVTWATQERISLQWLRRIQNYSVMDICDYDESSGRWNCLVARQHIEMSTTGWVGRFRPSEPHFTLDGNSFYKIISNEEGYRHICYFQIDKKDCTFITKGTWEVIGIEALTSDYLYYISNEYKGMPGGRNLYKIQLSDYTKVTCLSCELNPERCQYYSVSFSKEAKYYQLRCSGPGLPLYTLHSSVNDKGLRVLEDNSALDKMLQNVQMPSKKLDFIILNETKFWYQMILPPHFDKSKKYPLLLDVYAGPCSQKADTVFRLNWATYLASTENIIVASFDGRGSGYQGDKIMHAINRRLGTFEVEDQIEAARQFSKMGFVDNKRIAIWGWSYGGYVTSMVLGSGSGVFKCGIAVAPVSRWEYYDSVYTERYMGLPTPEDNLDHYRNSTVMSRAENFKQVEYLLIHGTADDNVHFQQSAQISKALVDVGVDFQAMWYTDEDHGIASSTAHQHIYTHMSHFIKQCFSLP

Homo sapiens = organism: Homo sapiens; assay: Inhibition of human pancreatic chymotrypsin assessed as proteolysis using N-succinyl-Ala-Ala-Pro-Phe-p-nitroanilide substrate incubated at 10 uM for 30 mins prior to substrate addition; parameters: scale not given: the % may be the effect or the level left
Procedure, shortened: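 Pancreatic chymotrypsin, bovine at 100 μg/mL or human at 50 μg/mL; reaction buffer, enzyme and inhibitor (DMSO) incubated 30 min at room temperature, then substrate added (bovine: N-succinyl-Gly-Gly-Phe-pNA; human: N-succinyl-Ala-Ala-Pro-Phe-pNA). Absorbance read at 405 nm; activity from reaction slope relative to solvent control.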

[6] = Inhibition of human pancreatic chymotrypsin assessed as proteolysis using N-succinyl-Ala-Ala-Pro-Phe-p-nitroanilide substrate incubated for 30 mins prior to substrate addition
Kallikrein-12 = Kallikrein-12 (Homo sapiens, UniProt Q9UKR0); assay: Inhibition of Kallikrein-12 (unknown origin) using VPR-AMC substrate incubated for 15 mins prior to substrate addition measured for 2 hrs; procedure, shortened: as §1
Chain of Kallikrein-12 (Q9UKR0 whole entry): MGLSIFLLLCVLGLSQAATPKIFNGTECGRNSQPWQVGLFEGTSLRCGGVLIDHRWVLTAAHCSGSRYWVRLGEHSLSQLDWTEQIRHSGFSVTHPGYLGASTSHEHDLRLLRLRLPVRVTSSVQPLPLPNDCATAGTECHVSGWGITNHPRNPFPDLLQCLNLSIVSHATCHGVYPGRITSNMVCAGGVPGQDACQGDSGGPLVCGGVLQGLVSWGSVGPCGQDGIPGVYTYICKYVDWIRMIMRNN

Cathepsin G = Cathepsin G (Homo sapiens, UniProt P08311); assay: Inhibition of Cathepsin G (unknown origin) using Suc-AAPF-AMC substrate incubated for 15 mins prior to substrate addition measured for 2 hrs; procedure, shortened: as §1
Chain of Cathepsin G (P08311 whole entry, the tested form may be a part): as the sequence (P08311 whole entry) above

[7] = molecular target: Disintegrin and metalloproteinase domain-containing protein 10 (Homo sapiens) (UniProt O14672); assay: Inhibition of ADAM10 (unknown origin) using MCA-PLAQAV-Dpa-RSSSR-[…] substrate assessed as residual activity at 10 uM incubated for 15 mins prior to substrate addition measured for 2 hrs; procedure, shortened: as §1
[8] = molecular target: Matrix metalloproteinase-14 (Homo sapiens) (UniProt P50281); assay: Inhibition of MMP14 (unknown origin) using (5-FAM/QXLTM) FRET peptide substrate assessed as residual activity at 10 uM incubated for 15 mins prior to substrate addition measured for 2 hrs; procedure, shortened: as §1
[9] = molecular target: Matrilysin (Homo sapiens) (UniProt P09237); assay: Inhibition of MMP7 (unknown origin) using (5-FAM/QXLTM) FRET peptide substrate assessed as residual activity at 10 uM incubated for 15 mins prior to substrate addition measured for 2 hrs
Procedure, shortened: (§2)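 Protease panel screen: enzyme and inhibitor preincubated 15 min in reaction buffer, then substrate added; reaction followed for 2 h and the initial linear part of the progress curve used for activity. Enzyme, substrate, buffer and detection details are given only in a supporting table.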

[10] = molecular target: 72 kDa type IV collagenase (Homo sapiens) (UniProt P08253); assay: Inhibition of MMP2 (unknown origin) using (5-FAM/QXLTM) FRET peptide substrate assessed as residual activity at 10 uM incubated for 15 mins prior to substrate addition measured for 2 hrs; procedure, shortened: as §1
Chain of 72 kDa type IV collagenase (Homo sapiens) (P08253 110-660 limits assumed): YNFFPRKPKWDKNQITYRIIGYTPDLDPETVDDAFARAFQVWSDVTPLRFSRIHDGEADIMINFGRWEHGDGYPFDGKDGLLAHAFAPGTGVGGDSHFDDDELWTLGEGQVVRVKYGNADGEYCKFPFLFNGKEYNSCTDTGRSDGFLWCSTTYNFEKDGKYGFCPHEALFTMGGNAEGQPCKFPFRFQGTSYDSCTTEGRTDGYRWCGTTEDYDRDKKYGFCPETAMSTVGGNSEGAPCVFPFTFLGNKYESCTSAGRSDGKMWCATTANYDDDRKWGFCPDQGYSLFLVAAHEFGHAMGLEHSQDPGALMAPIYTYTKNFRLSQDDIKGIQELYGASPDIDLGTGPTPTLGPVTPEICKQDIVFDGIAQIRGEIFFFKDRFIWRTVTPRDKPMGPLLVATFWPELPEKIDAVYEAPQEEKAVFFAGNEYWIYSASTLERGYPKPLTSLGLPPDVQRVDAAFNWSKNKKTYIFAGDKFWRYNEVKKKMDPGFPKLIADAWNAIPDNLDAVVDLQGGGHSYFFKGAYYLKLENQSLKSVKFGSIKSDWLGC

[11] = molecular target: Angiotensin-converting enzyme (Homo sapiens) (UniProt P12821); assay: Inhibition of ACE1 (unknown origin) using MCA-RPPGFSAFK(Dnp) substrate assessed as residual activity at 10 uM incubated for 15 mins prior to substrate addition measured for 2 hrs; procedure, shortened: as §1
Chain of Angiotensin-converting enzyme (Homo sapiens) (P12821 whole entry): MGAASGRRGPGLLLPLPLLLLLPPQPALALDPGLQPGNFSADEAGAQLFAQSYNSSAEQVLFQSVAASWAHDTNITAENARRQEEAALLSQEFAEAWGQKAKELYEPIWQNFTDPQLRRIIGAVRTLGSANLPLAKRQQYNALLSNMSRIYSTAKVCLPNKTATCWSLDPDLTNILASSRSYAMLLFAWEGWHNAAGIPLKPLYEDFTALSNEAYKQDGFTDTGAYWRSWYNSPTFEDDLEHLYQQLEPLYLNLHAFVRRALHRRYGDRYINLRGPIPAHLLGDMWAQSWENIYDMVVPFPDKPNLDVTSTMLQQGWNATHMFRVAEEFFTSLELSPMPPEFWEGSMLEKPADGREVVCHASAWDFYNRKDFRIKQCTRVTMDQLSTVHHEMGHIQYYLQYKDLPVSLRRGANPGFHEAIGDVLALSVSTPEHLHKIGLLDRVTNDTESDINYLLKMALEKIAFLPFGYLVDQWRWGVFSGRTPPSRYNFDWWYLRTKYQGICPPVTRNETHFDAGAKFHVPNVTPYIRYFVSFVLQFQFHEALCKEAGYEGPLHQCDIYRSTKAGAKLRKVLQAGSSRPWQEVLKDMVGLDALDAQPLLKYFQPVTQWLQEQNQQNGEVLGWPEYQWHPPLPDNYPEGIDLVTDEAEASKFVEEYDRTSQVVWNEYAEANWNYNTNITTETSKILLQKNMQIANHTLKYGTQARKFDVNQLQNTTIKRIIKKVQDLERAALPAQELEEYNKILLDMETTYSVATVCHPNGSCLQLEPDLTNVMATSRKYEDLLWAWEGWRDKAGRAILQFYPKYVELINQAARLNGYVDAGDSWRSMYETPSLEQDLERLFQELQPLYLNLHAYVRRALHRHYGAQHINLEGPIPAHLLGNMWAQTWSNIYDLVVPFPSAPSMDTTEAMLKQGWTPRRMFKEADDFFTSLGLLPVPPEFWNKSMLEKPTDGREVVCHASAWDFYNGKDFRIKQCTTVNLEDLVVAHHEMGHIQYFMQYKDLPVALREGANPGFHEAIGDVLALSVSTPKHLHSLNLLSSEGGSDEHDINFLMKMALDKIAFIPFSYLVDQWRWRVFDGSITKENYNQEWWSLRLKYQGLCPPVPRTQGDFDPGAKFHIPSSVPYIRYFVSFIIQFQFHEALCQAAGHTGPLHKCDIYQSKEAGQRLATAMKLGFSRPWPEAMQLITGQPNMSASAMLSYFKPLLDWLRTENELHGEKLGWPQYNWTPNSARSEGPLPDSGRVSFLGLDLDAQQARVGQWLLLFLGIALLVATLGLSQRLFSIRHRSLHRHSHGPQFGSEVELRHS

Papain (Carica papaya) = Papain (Carica papaya) (UniProt P00784); assay: Inhibition of papaya Papain using Z-FR-AMC substrate assessed as residual activity at 10 uM incubated for 15 mins prior to substrate addition measured for 2 hrs; procedure, shortened: as §2
Chain of Papain (Carica papaya) (P00784 whole entry): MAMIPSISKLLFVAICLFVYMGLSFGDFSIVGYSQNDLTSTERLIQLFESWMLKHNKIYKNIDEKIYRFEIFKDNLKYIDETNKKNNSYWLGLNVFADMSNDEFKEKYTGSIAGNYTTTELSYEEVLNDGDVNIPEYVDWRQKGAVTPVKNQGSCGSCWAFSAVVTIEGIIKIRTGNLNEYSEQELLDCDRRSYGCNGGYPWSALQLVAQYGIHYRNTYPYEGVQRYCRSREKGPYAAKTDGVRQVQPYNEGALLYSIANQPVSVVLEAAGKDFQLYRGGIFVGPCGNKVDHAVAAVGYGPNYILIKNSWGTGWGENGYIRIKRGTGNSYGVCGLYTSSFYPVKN

[12] = molecular target: Cathepsin K (Homo sapiens) (UniProt P43235); assay: Inhibition of Cathepsin K (unknown origin) using Z-GPR-AMC substrate assessed as residual activity at 10 uM incubated for 15 mins prior to substrate addition measured for 2 hrs; procedure, shortened: as §1
Chain of Cathepsin K (Homo sapiens) (P43235 whole entry): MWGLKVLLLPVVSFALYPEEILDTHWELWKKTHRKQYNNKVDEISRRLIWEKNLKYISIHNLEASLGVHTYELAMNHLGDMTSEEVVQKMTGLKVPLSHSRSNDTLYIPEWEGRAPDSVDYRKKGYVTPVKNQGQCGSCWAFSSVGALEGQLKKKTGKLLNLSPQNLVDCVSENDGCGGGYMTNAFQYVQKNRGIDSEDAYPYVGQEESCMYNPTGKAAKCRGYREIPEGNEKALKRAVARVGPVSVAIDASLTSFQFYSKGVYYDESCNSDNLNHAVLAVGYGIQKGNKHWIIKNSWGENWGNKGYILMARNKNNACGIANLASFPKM

[13] = Inhibition of Thrombin alpha (unknown origin) using H-D-CHA -Ala-Arg-AMC.2AcOH substrate incubated for 15 mins prior to substrate addition measured for 2 hrs; parameters: species or system Homo sapiens; procedure, shortened: as §2
[14] = Inhibition of Proteinase K (unknown origin) using H-D-CHA -Ala-Arg-AMC.2AcOH substrate incubated for 15 mins prior to substrate addition measured for 2 hrs; parameters: species or system Homo sapiens; procedure, shortened: as §2
[15] = molecular target: Urokinase-type plasminogen activator (Homo sapiens) (UniProt P00749); assay: Inhibition of Urokinase (unknown origin) using Bz-b-Ala-Gly-Arg-AMC.AcOH substrate assessed as residual activity at 10 uM incubated for 15 mins prior to substrate addition measured for 2 hrs; procedure, shortened: as §2
Tryptase gamma = Tryptase gamma (Homo sapiens, UniProt Q9NRR2); assay: Inhibition of Tryptase gamma1 (unknown origin) using Z-GPR-AMC substrate assessed as residual activity at 10 uM incubated for 15 mins prior to substrate addition measured for 2 hrs; procedure, shortened: as §2
Chain of Tryptase gamma (Q9NRR2 38-321 limits assumed, other chains not shown): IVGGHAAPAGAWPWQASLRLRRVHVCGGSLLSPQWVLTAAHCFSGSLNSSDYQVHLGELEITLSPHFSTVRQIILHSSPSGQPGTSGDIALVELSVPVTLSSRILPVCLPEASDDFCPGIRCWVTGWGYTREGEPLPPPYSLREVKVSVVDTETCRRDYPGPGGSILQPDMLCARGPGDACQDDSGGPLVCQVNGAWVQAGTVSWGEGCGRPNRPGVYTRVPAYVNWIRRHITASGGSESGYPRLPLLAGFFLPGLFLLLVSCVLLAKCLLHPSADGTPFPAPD

[16] = molecular target: T1, Neutrophil elastase (Homo sapiens) (UniProt P08246); conditions: 10 uM
T1 sequence (whole entry): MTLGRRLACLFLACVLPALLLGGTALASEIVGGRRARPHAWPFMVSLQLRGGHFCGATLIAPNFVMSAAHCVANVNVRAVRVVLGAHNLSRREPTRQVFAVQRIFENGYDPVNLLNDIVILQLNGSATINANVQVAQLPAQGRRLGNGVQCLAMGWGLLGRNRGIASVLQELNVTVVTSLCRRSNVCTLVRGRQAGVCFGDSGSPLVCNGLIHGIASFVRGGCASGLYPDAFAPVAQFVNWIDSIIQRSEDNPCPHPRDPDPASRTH

[17] = molecular target: T1, Neutrophil elastase (Homo sapiens); conditions: BEAS2B, 100 uM
[18] = molecular target: Tryptase beta-2 (Homo sapiens) (UniProt P20231); assay: Inhibition of Tryptase beta2 (unknown origin) using Z-GPR-AMC substrate assessed as residual activity at 10 uM incubated for 15 mins prior to substrate addition measured for 2 hrs
Chain of Tryptase beta-2 (Homo sapiens) (P20231 whole entry, looked up): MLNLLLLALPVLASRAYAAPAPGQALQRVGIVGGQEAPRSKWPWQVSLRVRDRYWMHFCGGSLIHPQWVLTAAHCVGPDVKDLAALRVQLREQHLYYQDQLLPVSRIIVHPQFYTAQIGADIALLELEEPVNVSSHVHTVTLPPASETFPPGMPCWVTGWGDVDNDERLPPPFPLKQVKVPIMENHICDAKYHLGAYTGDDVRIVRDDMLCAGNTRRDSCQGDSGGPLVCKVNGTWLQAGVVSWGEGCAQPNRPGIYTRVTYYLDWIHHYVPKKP

Which Activity [1] does the source give for `C/C=C1\NC(=O)[C@@H](NC(=O)[C@@H](NC(=O)[C@@H](COS(=O)(=O)[O-])OC)C(C)C)[C@@H](C)OC(=O)[C@H]([C@H](C)CC)NC(=O)[C@H](Cc2ccccc2)N(C)C(=O)[C@H](Cc2ccccc2)N2C(=O)[C@H](CC[C@H]2O)NC1=O.[Na+]` [Symplostatin 5] here?
The Activity was 100%.

And the Activity [2]?
Its Activity is 100%.

What about the Activity [3] of the same compound?
Its Activity is 100%.

What about the Activity (Chymase (Homo sapiens)) of the same compound?
The Activity was 100%.

And the Activity [4]?
The Activity was 50%.

And the Activity [5]?
Its Activity is 100%.

What about the Activity (Homo sapiens) of the same compound?
The Activity was 53.4%.

What about the IC50 [6] of the same compound?
Its IC50 is greater than 10 µM.

What about the IC50 (Kallikrein-12) of the same compound?
Its IC50 is less than 10 µM.

And the IC50 (Cathepsin G)?
The IC50 was less than 10 µM.

What about the Activity [7] of the same compound?
Its Activity is 100%.

What about the Activity [8] of the same compound?
Its Activity is 100%.

And the Activity [9]?
The Activity was 100%.

What about the Activity [10] of the same compound?
The Activity was 100%.

What about the Activity [11] of the same compound?
The Activity was 100%.

And the Activity (Papain (Carica papaya))?
Its Activity is 100%.

And the Activity [12]?
The Activity was 100%.

And the pIC50 [13]?
The pIC50 was greater than 5.

What about the pIC50 [14] of the same compound?
Its pIC50 is less than 5.

What about the Activity [15] of the same compound?
The Activity was 100%.

And the Activity (Tryptase gamma)?
Its Activity is 100%.

And the inhibition [16]?
Its inhibition is “Active”.

What about the inhibition [17] of the same compound?
The inhibition was “inactive”.

What about the Activity [18] of the same compound?
The Activity was 100%.
